From ChEMBL document CHEMBL4359883, “4(1H)-quinolone derivatives overcome acquired resistance to anti-microtubule agents by targeting the colchicine site of β-tubulin” (Eur J Med Chem, 2019)
One block for each compound: values may come before it. Activity calls are given as the source filed them. The calls are words filed in the database; no cut-off is given here.

Tests used:
KB = experiment: Antiproliferative activity against human KB cells assessed as reduction in cell viability after 72 hrs by MTS assay; assay type: functional, cell-based
In short: (§1)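 Cells plated at 2000/well, cultured overnight, then exposed to a range of compound concentrations for 72 h. MTS reagent added for 1–4 h at 37 °C and absorbance read at 490 nm. Cultured in RPMI 1640 or DMEM with 10% heat-inactivated FBS under 5% CO2. Data are the mean of three determinations.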

CCRF-CEM = experiment: Antiproliferative activity against human CCRF-CEM cells assessed as reduction in cell viability after 72 hrs by MTS assay; assay type: functional, cell-based; in short: as §1
[1] = Antiproliferative activity against human KBtax cells assessed as reduction in cell viability after 72 hrs by MTS assay; assay type: functional, cell-based; in short: as §1
[2] = Selectivity index, ratio of IC50 for human KBtax cells to IC50 for human KB cells; assay type: functional
[3] = Antiproliferative activity against human KB/VCR cells assessed as reduction in cell viability after 72 hrs by MTS assay; assay type: functional, cell-based; in short: as §1
[4] = Selectivity index, ratio of IC50 for human KB/VCR cells to IC50 for human KB cells; assay type: functional
[5] = Antiproliferative activity against human CCRF-CEM/VBL cells assessed as reduction in cell viability after 72 hrs by MTS assay; assay type: functional, cell-based; in short: as §1
[6] = Selectivity index, ratio of IC50 for human CCRF-CEM/VBL cells to IC50 for human CCRF-CEM cells; assay type: functional
[7] = biological target: T1, Tubulin alpha (Homo sapiens) (UniProt P0DPH7+P68366+Q71U36+P68363+Q9BQE3+Q6PEY2+A6NHL2+Q9NY65); experiment: Induction of microtubule depolymerization in human CL1-0 cells assessed as increase in alpha tubulin soluble form by immunoblot analysis; assay type: cell-based
In short: (§2)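 Lysate spun at 16,000 rpm for 15 min at room temperature. Soluble (monomer) and particulate (polymer) fractions immunoblotted for α-tubulin.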

[8] = biological target: T1, Tubulin alpha (Homo sapiens); experiment: Induction of microtubule depolymerization in human NCI-H1975 cells assessed as increase in alpha tubulin soluble form by immunoblot analysis; assay type: cell-based; in short: as §2
Tubulin (Sus scrofa) = Tubulin (Sus scrofa) (UniProt P02554+P02550); experiment: Inhibition of porcine tubulin at 5 uM in presence of GTP measured every minute for 1 hr by microplate reader analysis; assay type: protein assay
[9] = Antitumour activity against human KBtax cells xenografted in Balb/c mouse assessed as reduction in tumour size at 15 mg/kg, ip administered 3 times per week and measured after 21 days (reference value: 1109 +/- 128.3 mm3); assay type: functional
[10] = Toxicity in Balb/c mouse xenografted with human KBtax cells assessed as serum AST level at 15 mg/kg, ip administered 3 times per week and measured after 21 days (reference value: 94.2 +/- 12.5 IU/L); assay type: organism-based; conditions: in vivo, 504 h
[11] = Toxicity in Balb/c mouse xenografted with human KBtax cells assessed as serum BUN level at 15 mg/kg, ip administered 3 times per week and measured after 21 days (reference value: 17.8 +/-1.1 mg/dl); assay type: organism-based; conditions: in vivo, 504 h
[12] = Toxicity in Balb/c mouse xenografted with human KBtax cells assessed as serum creatinine level at 15 mg/kg, ip administered 3 times per week and measured after 21 days (reference value: 0.22 +/- 0.02 mg/dl); assay type: organism-based; conditions: in vivo, 504 h
NCI-H1975 = experiment: Antiproliferative activity against human NCI-H1975 cells assessed as reduction in cell viability after 72 hrs by MTS assay; assay type: functional, cell-based; conditions: NCI-H1975, 72 h; in short: as §1
[13] = Toxicity in Balb/c mouse xenografted with human NCI-H1975 cells assessed as effect on body mass at 4 to 8 mg/kg, ip administered 3 times per week for 25 days; assay type: organism-based; conditions: in vivo, 600 h
In short: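 H1975 cells (2 × 10^6) injected subcutaneously into right flank of 6-week-old BALB/c nude mice; established tumors treated intraperitoneally with 4 or 8 mg/kg compound in DMSO, or DMSO, three times a week for 25 days (n = 6 per group). Body mass recorded before each injection.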

[14] = Toxicity in Balb/c mouse xenografted with human NCI-H1975 cells assessed as serum ALT level at 4 mg/kg, ip administered 3 times per week for 25 days (reference value: 36.6 +/- 5.9 IU/L); assay type: organism-based; conditions: in vivo, 600 h
[15] = Toxicity in Balb/c mouse xenografted with human NCI-H1975 cells assessed as serum ALT level at 8 mg/kg, ip administered 3 times per week for 25 days (reference value: 36.6 +/- 5.9 IU/L); assay type: organism-based; conditions: in vivo, 600 h
[16] = Toxicity in Balb/c mouse xenografted with human NCI-H1975 cells assessed as serum AST level at 4 mg/kg, ip administered 3 times per week for 25 days (reference value: 122 +/- 14.5 IU/L); assay type: organism-based; conditions: in vivo, 600 h
[17] = Toxicity in Balb/c mouse xenografted with human NCI-H1975 cells assessed as serum AST level at 8 mg/kg, ip administered 3 times per week for 25 days (reference value: 122 +/- 14.5 IU/L); assay type: organism-based; conditions: in vivo, 600 h
[18] = Toxicity in Balb/c mouse xenografted with human NCI-H1975 cells assessed as serum BUN level at 4 mg/kg, ip administered 3 times per week for 25 days (reference value: 18.5 +/- 1.6 mg/dl); assay type: organism-based; conditions: in vivo, 600 h
[19] = Toxicity in Balb/c mouse xenografted with human NCI-H1975 cells assessed as serum BUN level at 8 mg/kg, ip administered 3 times per week for 25 days (reference value: 18.5 +/- 1.6 mg/dl); assay type: organism-based; conditions: in vivo, 600 h
[20] = Toxicity in Balb/c mouse xenografted with human NCI-H1975 cells assessed as serum creatinine level at 4 mg/kg, ip administered 3 times per week for 25 days (reference value: 0.14 +/- 0.02 mg/dl); assay type: organism-based; conditions: in vivo, 600 h
[21] = Toxicity in Balb/c mouse xenografted with human NCI-H1975 cells assessed as serum creatinine level at 8 mg/kg, ip administered 3 times per week for 25 days (reference value: 0.14 +/- 0.02 mg/dl); assay type: organism-based; conditions: in vivo, 600 h
[22] = Induction of apoptosis in human NHFB cells assessed as PARP cleavage at 40 nM after 24 to 72 hrs by immunoblotting analysis; assay type: cell-based; conditions: 0.04 µM
[23] = Induction of apoptosis in human NHFB cells assessed as cleaved caspase 3 expression at 40 nM after 24 to 72 hrs by immunoblotting analysis; assay type: cell-based; conditions: 0.04 µM
[24] = Induction of apoptosis in human NHFB cells assessed as cytochrome c release at 40 to 80 nM after 24 hrs by immunoblotting analysis; assay type: cell-based; conditions: 0.08 µM
[25] = Cell cycle arrest in human NHFB cells assessed as effect on cell population at sub-G1 phase at 40 to 80 nM after 24 hrs by propidium iodide-staining based flow cytometry; assay type: ADME; conditions: 0.08 µM
In short: (§3)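 Cells treated for 24 h, then trypsinized and fixed overnight in ice-cold 70% ethanol. Stained for 30 min with propidium iodide (10 µg/mL) plus RNase (20 µg/mL), and DNA content measured by flow cytometry. Mean ± SD.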

[26] = Cell cycle arrest in human NHFB cells assessed as effect on cell population at G2/M phase at 40 to 80 nM after 24 hrs by propidium iodide-staining based flow cytometry; assay type: ADME; conditions: 0.08 µM; in short: as §3
Tubulin = experiment: Binding affinity to tubulin (unknown origin) assessed as dissociation constant by SPR analysis; assay type: protein-complex assay, Homo sapiens
In short: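 Biotin-tubulin (50 µg/mL) captured on a streptavidin chip to about 3,000 RU, with remaining sites blocked by biocytin and a free flow cell as reference. Compound injected at different concentrations in HBS-EP+ (pH 7.4) at 25 °C. KD obtained from steady-state fitting.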

Tubulin (Homo sapiens) [27] = biological target: T2, Tubulin (Homo sapiens) (UniProt P68371+Q9H4B7+P0DPH7+P68366+Q13509+Q71U36+P04350+Q3ZCM7+P07437+P68363+Q9BQE3+Q6PEY2+Q13885+Q9BVA1+Q9BUF5); experiment: Binding affinity to tubulin (unknown origin) assessed as increase in Beta-col fragment production at 100 uM after 30 mins by coomassie brilliant blue staining based trypsin proteolysis assay; assay type: protein-complex assay
In short: (§4)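 Tubulin (1 mg/mL) preincubated with 100 µM compound for 30 min at 30 °C in 0.1 M MES, 1 mM MgCl2, 1 mM EGTA, pH 6.9. Trypsin added at 25 µg/mL (1:40 w/w) for 10 min on ice. Fragments resolved on 15% SDS-PAGE, stained with Coomassie and quantified by densitometry.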

Tubulin (Homo sapiens) [28] = biological target: T2, Tubulin (Homo sapiens); experiment: Binding affinity to tubulin (unknown origin) assessed as reduction in Beta-colfragment production at 100 uM after 30 mins by coomassie brilliant blue staining based trypsin proteolysis assay; assay type: protein-complex assay; in short: as §4
Tubulin (Homo sapiens) [29] = biological target: T2, Tubulin (Homo sapiens); experiment: Binding affinity to tubulin (unknown origin) assessed as reduction in alpha-N fragment production at 100 uM after 30 mins by coomassie brilliant blue staining based trypsin proteolysis assay; assay type: protein-complex assay; in short: as §4
Tubulin (Homo sapiens) [30] = biological target: T2, Tubulin (Homo sapiens); experiment: Binding affinity to tubulin (unknown origin) assessed as reduction in alpha-C fragment production at 100 uM after 30 mins by coomassie brilliant blue staining based trypsin proteolysis assay; assay type: protein-complex assay; in short: as §4

Sequence of Tubulin (Sus scrofa) (P02550 whole entry, looked up): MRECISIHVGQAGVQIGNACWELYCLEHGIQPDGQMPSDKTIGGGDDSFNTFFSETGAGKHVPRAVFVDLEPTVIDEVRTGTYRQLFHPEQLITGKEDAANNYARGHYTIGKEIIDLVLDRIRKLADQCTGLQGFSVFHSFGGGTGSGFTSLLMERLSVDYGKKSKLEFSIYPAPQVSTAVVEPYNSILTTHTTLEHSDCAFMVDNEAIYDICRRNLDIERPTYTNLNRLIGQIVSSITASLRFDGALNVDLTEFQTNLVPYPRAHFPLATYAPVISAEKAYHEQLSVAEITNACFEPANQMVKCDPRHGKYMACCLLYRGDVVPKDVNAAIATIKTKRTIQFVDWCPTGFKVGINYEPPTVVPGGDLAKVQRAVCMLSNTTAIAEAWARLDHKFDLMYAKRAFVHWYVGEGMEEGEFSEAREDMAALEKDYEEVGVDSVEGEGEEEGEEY
Sequence of Tubulin (Sus scrofa) (P02554 whole entry, looked up): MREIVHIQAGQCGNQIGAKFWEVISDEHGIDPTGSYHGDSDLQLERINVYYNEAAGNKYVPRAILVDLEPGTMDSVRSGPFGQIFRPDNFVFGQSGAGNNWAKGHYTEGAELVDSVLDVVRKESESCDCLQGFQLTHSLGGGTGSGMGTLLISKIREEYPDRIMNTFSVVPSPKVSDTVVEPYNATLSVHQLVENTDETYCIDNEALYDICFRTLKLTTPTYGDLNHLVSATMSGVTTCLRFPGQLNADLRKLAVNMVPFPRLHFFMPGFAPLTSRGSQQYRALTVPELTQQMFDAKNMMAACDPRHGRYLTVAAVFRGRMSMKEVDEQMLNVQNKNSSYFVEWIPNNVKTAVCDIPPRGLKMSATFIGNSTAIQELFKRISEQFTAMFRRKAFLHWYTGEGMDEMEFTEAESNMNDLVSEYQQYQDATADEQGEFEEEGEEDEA

SMILES: C/C(=C\c1csc(C)n1)[C@@H]1C[C@@H]2O[C@]2(C)CCC[C@H](C)[C@H](O)[C@@H](C)C(=O)C(C)(C)[C@@H](O)CC(=O)N1 [IXABEPILONE]
IC50 (KB): 8 nM | IC50 (CCRF-CEM): 3 nM | IC50 [1]: 35 nM | Ratio IC50 [2]: 4.3 | IC50 [3]: 193 nM | Ratio IC50 [4]: 24 | IC50 [5]: 150 nM | Ratio IC50 [6]: 50

IC50 (CCRF-CEM): 4 nM | Activity [7]: inactive | Activity [8]: inactive | tubulin inhibition call (active/not active) (Tubulin (Sus scrofa)): inactive
SMILES: CC(=O)O[C@H]1C(=O)[C@@]2(C)[C@H]([C@H](OC(=O)c3ccccc3)[C@]3(O)C[C@H](OC(=O)[C@H](O)[C@@H](NC(=O)c4ccccc4)c4ccccc4)C(C)=C1C3(C)C)[C@]1(OC(C)=O)CO[C@@H]1C[C@@H]2O [PACLITAXEL]
IC50 [1]: 101 nM | IC50 [3]: 708 nM | IC50 [5]: 857 nM | Activity [9]: 868.7 mm3 | Activity [10]: 102.8 IU/L | Activity [11]: 19 mg/dL | Activity [12]: 0.16 mg/dL

IC50 (NCI-H1975): 2200 nM
SMILES: CCOC(=O)c1ccc2[nH]c(-c3ccc(OC)cc3)cc(=O)c2c1

IC50 (NCI-H1975): 207 nM
SMILES: COC(=O)c1ccc2[nH]c(-c3ccccc3)cc(=O)c2c1

IC50 (NCI-H1975): 48 nM
SMILES: CC(C)OC(=O)c1ccc2[nH]c(-c3ccccc3)cc(=O)c2c1

Kd (Tubulin): 13800 nM
SMILES: CCOC(=O)c1ccc2[nH]c(-c3ccccc3)cc(=O)c2c1
Activity [13]: Non-Toxic | Activity [14]: 40.8 IU/L | Activity [15]: 54.2 IU/L | Activity [16]: 138.7 IU/L | Activity [17]: 170.8 IU/L | Activity [18]: 23.2 mg/dL | Activity [19]: 20.9 mg/dL | Activity [20]: 0.26 mg/dL | Activity [21]: 0.17 mg/dL | Activity [22]: Non-Toxic | Activity [23]: Non-Toxic | Activity [24]: Non-Toxic | Activity [25]: Non-Toxic | Activity [26]: Non-Toxic

IC50 (NCI-H1975): > 5000 nM
SMILES: O=C(O)c1ccc2[nH]c(-c3ccccc3)cc(=O)c2c1

Activity [7]: Active | Activity [8]: Active | tubulin inhibition call (active/not active) (Tubulin (Sus scrofa)): Active | Activity (Tubulin (Homo sapiens) [27]): Active
SMILES: COC(=O)Nc1nc2cc(C(=O)c3cccs3)ccc2[nH]1

IC50 (NCI-H1975): 4500 nM
SMILES: CCOC(=O)c1ccc2[nH]c(-c3ccc(Br)cc3)cc(=O)c2c1

IC50 (NCI-H1975): 780 nM
SMILES: CCOC(=O)c1ccc2[nH]c(-c3cccc(C(F)(F)F)c3)cc(=O)c2c1

IC50 (NCI-H1975): 2100 nM
SMILES: CCOC(=O)c1ccc2[nH]c(-c3ccc(F)cc3)cc(=O)c2c1

IC50 (KB): 5 nM | IC50 (CCRF-CEM): 3 nM | tubulin inhibition call (active/not active) (Tubulin (Sus scrofa)): Active | Activity (Tubulin (Homo sapiens) [28]): Active | Activity (Tubulin (Homo sapiens) [29]): Active | Activity (Tubulin (Homo sapiens) [30]): Active
SMILES: CC[C@]1(O)C[C@H]2CN(CCc3c([nH]c4ccccc34)[C@@](C(=O)OC)(c3cc4c(cc3OC)N(C=O)[C@H]3[C@@](O)(C(=O)OC)[C@H](OC(C)=O)[C@]5(CC)C=CCN6CC[C@]43[C@@H]65)C2)C1 [VINCRISTINE]
IC50 [1]: 49 nM | Ratio IC50 [2]: 9.8 | IC50 [3]: 817 nM | Ratio IC50 [4]: 163 | IC50 [5]: 1320 nM | Ratio IC50 [6]: 440

IC50 (NCI-H1975): 1950 nM
SMILES: CCOC(=O)c1ccc2[nH]c(-c3cccc(O)c3)cc(=O)c2c1

IC50 (NCI-H1975): 3700 nM
SMILES: CCNC(=O)c1ccc2[nH]c(-c3ccccc3)cc(=O)c2c1

IC50 (NCI-H1975): 810 nM
SMILES: CCOCc1ccc2[nH]c(-c3ccccc3)cc(=O)c2c1

IC50 (NCI-H1975): 475 nM
SMILES: CCOC(=O)c1ccc2[nH]c(-c3ccc(O)cc3)cc(=O)c2c1

IC50 (NCI-H1975): 44 nM
SMILES: CCOC(=O)c1ccc2[nH]c(-c3cccc(OC)c3)cc(=O)c2c1
